We go through 7 molecules from article PMC2788794 (Chemistry & biology, 2009).

Experiment [1] relates to αIIbβ3 CHO K1 cells. Description: Adhesion of transfected cells to GRGDSC monolayer in presence of inhibitors. In kind it is cell-based. As to conditions: 0.5% GRGDSC SAM.
Experiment [2] relates to αIIbβ3 CHO K1 cells. Description: Cell adhesion inhibition assay with soluble peptides. The format is cell-based. The conditions noted are these: soluble peptide 1 pM to 100 µM; 0.5% GRGDSC monolayer; 300 µM cRGDFG.
The subject of experiment [3] is platelets. The conditions noted are these: ref Bennett et al., 1988; cited from earlier work.
In experiment [4] the test system is platelets. As to conditions: cited from earlier work; for inhibition of Fbg binding to platelets: ref Bennett et al., 1988.
In experiment [5] the test system is αIIbβ3. The conditions noted are these: platelets; ref Bennett et al., 1988; cited from earlier work.
Experiment [6] relates to CHO K1 cells. Description: Block of cell attachment to GRGDSC monolayer by cRGDFG. In kind it is cell-based. The conditions noted are these: cRGDFG 300 µM; 0.5% GRGDSC SAM. In short, it runs like this: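 Untransfected CHO K1 cells (F12K, 10% FBS, 37 °C, 5% CO2) were seeded on 0.5% GRGDSC SAMs, with or without cRGDFG 300 µM. The GRGDSC surface was made by coupling cysteine-terminated peptide (1 mM, 37 °C, 1 h) to a maleimide-presenting monolayer with tri(ethylene glycol) background. Adherent cells were scored by optical microscopy.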

Experiment [7] relates to αvβ3. As to conditions: ref Haubner et al., 1996; cited from earlier work.
In experiment [8] the test system is αIIbβ3 CHO K1 cells. Description: Cell adhesion assay on self-assembled monolayers presenting immobilized peptides. The format is cell-based. The conditions noted are these: Fbg adsorbed on dodecanethiol (hydrophobic) monolayer; 300 µM cRGDFG.

PAC-1: the “effect on adhesion of αIIbβ3 CHO K1 cells to a monolayer presenting GRGDSC” value in experiment [1] (PAC-1 antibody together with cRGDFG 300 µM) is on record as “prevented cell adhesion”.
Turning to HHLGGAKQAGDV, the “block of cell attachment by soluble peptide to a monolayer presenting GRGDS” value in experiment [2] is on record as “blocked cell attachment”.
Consider LGGAKQAGDV, for which the “inhibition of binding of A2A9 to platelets” value in experiment [3] was “could inhibit the binding of A2A9”. In experiment [4], the “inhibition of Fbg binding to platelets” value is “inhibited Fbg binding to platelets with an affinity comparable to that of RGDS”.
Turning to RGDS, the “inhibition of PAC-1 binding” value in experiment [5] is “blocked the binding of both PAC-1 and Fbg to platelets with equal potency”. Besides, the “inhibition of Fbg binding to platelets” value in experiment [4] was “blocked the binding of both PAC-1 and Fbg to platelets with equal potency”.
In the case of cRGDFG (head to tail), the “block of attachment of CHO K1 cells to a monolayer presenting GRGDSC” value in experiment [6] was “efficiently block the attachment”. For the same molecule, the “effect on adhesion of αIIbβ3 CHO K1 cells to a monolayer presenting GRGDSC” value in experiment [1] (cRGDFG 300 µM) was “did not interfere with adhesion”. Also, in experiment [7], the “affinity for αvβ3 relative to that for αIIbβ3” value is reported as “approximately 1,400 fold”.
For AGDV, the “block of cell attachment by soluble peptide to a monolayer presenting GRGDS” value in experiment [2] is recorded as “blocked cell attachment”. Besides, in experiment [4] (soluble peptide competing with radiolabeled Fbg, ref Plow et al., 1985), the “inhibition of Fbg binding to activated platelets” value is on record as “failure of an AGDV peptide to inhibit Fbg binding”.

B1: Fbg: Human fibrinogen, plasma protein, adsorbed to hydrophobic monolayer as positive control (protein)
chain 1: ADSGEGDFLAEGGGVRGPRVVERHQSACKDSDWPFCSDEDWNYKCPSGCRMKGLIDEVNQDFTNRINKLKNSLFEYQKNNKDSHSLTTNIMEILRGDFSSANNRDNTYNRVSEDLRSRIEVLKRKVIEKVQHIQLLQKNVRAQLVDMKRLEVDIDIKIRSCRGSCSRALAREVDLKDYEDQQKQLEQVIAKDLLPSRDRQHLPLIKMKPVPDLVPGNFKSQLQKVPPEWKALTDMPQMRMELERPGGNEITRGGSTSYGTGSETESPRNPSSAGSWNSGSSGPGSTGNRNPGSSGTGGTATWKPGSSGPGSTGSWNSGSSGTGSTGNQNPGSPRPGSTGTWNPGSSERGSAGHWTSESSVSGSTGQWHSESGSFRPDSPGSGNARPNNPDWGTFEEVSGNVSPGTRREYHTEKLVTSKGDKELRTGKEKVTSGSTTTTRRSCSKTVTKTVIGPDGHKEVTKEVVTSEDGSDCPEAMDLGTLSGIGTLDGFRHRHPDEAAFFDTASTGKTFPGFFSPMLGEFVSETESRGSESGIFTNTKESSSHHPGIAEFPSRGKSSSYSKQFTSSTSYNRGDSTFESKSYKMADEAGSEADHEGTHSTKRGHAKSRPVRGIHTSPLGKPSLSP
chain 2: QGVNDNEEGFFSARGHRPLDKKREEAPSLRPAPPPISGGGYRARPAKAAATQKKVERKAPDAGGCLHADPDLGVLCPTGCQLQEALLQQERPIRNSVDELNNNVEAVSQTSSSSFQYMYLLKDLWQKRQKQVKDNENVVNEYSSELEKHQLYIDETVNSNIPTNLRVLRSILENLRSKIQKLESDVSAQMEYCRTPCTVSCNIPVVSGKECEEIIRKGGETSEMYLIQPDSSVKPYRVYCDMNTENGGWTVIQNRQDGSVDFGRKWDPYKQGFGNVATNTDGKNYCGLPGEYWLGNDKISQLTRMGPTELLIEMEDWKGDKVKAHYGGFTVQNEANKYQISVNKYRGTAGNALMDGASQLMGENRTMTIHNGMFFSTYDRDNDGWLTSDPRKQCSKEDGGGWWYNRCHAANPNGRYYWGGQYTWDMAKHGTDDGVVWMNWKGSWYSMRKMSMKIRPFFPQQ
chain 3: YVATRDNCCILDERFGSYCPTTCGIADFLSTYQTKVDKDLQSLEDILHQVENKTSEVKQLIKAIQLTYNPDESSKPNMIDAATLKSRKMLEEIMKYEASILTHDSSIRYLQEIYNSNNQKIVNLKEKVAQLEAQCQEPCKDTVQIHDITGKDCQDIANKGAKQSGLYFIKPLKANQQFLVYCEIDGSGNGWTVFQKRLDGSVDFKKNWIQYKEGFGHLSPTGTTEFWLGNEKIHLISTQSAIPYALRVELEDWNGRTSTADYAMFKVGPEADKYRLTYAYFAGGDAGDAFDGFDFGDDPSDKFFTSHNGMQFSTWDNDNDKFEGNCAEQDGSGWWMNKCHAGHLNGVYYQGGTYSKASTPNGYDNGIIWATWKTRWYSMKKTTMKIIPFNRLTIGEGQQHHLGGAKQAGDV
On to B1, for which the “adhesion and spreading of αIIbβ3 CHO cells on adsorbed Fbg (positive control)” value in experiment [8] is “adhered and spread”.
